High-throughput results deposited in PubChem by several laboratories.
ABCB6 inh MLPCN = ABCB6 transporter inhibitors, primary screen, K562-ABCB6 cells, flow cytometry, MLPCN library; K562-ABCB6 porphyrin accumulation, 1 h; active compounds read low; fluorescence ratio to DMSO, % at 10 µM; 360,000 tested, 0.19% active;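 active = fluorescence ratio to DMSO below 75%, the collection mean minus 3 SD; inconclusive = too few cells collected in the well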;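 also: signal is porphyrin accumulated inside mitochondria; 100% equals median channel fluorescence of DMSO control wells; lower ratio means ABCB6 inhibition with less porphyrin fluorescence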
Myeloid diff 2 = induction of myeloid progenitor differentiation, primary screen, cell-based, flow cytometry, MLPCN library; ER-HoxA9 myeloid progenitors, lysozyme-GFP differentiation; calls only at 10 µM; 360,000 tested, 1% active; AID 624256, 2012;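 active = normalized GFP-positive differentiation at or above the plate's own cutoff, the solvent-only control mean plus 3 SD; inconclusive = no clear call, values can overlap the other calls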;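 also: cells exposed to compound for four days before flow analysis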
Xi reactivation = activators of inactive X chromosome reactivation, primary screen, imaging, XiGFP fibroblasts, GFP high-content imaging, set 2; XiGFP mouse fibroblasts, % GFP-positive cells imaging, 3 d; cells co-treated with 5-aza-dC sensitizer; scaled so ellipticine positive control = 100%; activation, % at 7.58 µM; 360,000 tested, 0.055% active;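 active = mean normalized replicate activation at least 10% and every replicate at or above 10%; inconclusive = only one of the two criteria met; inactive = mean below 10% and not all replicates reach 10%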;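 also: 0% = median of on-plate neutral control wells and 100% = ellipticine 6 µM median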
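Schedule: 3 d treatment, 15 min room-temperature fixation; system: 68-5-11 XiGFP fibroblast line; buffer or medium: DMEM plus 5-aza-dC sensitizer; control set: ellipticine 6 µM positive control; compound: one concentration, pinned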
Myeloid diff CP1 = inducers of myeloid progenitor differentiation, confirmation, cell-based, GFP/Mac1 flow cytometry, cherry pick 01; AID 651706, 2012; shares compounds with Myeloid diff 2; calls only; ER-HoxA9 myeloid progenitors, GFP/Mac1 double-positive flow; 2,300 tested, 2% active;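 active = share of green or green-and-red cells above 9 and 9% in run 1 or 4 and 3% in run 2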
GFP autofluor = flagged as fluorescent in myeloid differentiation counter-screen | shares compounds with Myeloid diff 2 | ER-HoxA9 myeloid progenitors, no estrogen, GFP autofluorescence flow cytometry; vehicle wells 0%, positive control 100% | fluorescence response, % (test concentration not listed) | 2,300 tested, 7.4% active | AID 651707;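 active = over 5% cells positive for green fluorescent reporter, or over 2% positive for both it and APC stain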;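 also: range taken on the double positive population between DMSO and positive control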
Numbers without * were called inactive; i = inactive; ? = inconclusive; . = no result given; + = active, no number. This is one part of a sample in which hits are shown more often than they occur.

SMILES	ABCB6 inh MLPCN	Myeloid diff 2	Xi reactivation	Myeloid diff CP1	GFP autofluor
Cc1nc2ccccc2n1CC(O)COCC1CC=CCC1 (stereo not given)	93.0	+	.	i	0.0
OC1(c2ccccc2F)CCN(Cc2nnnn2Cc2ccc(F)cc2)CC1	101.0	+	0.0	i	0.0
C[C@H]1CN([C@@H](C)CO)S(=O)(=O)c2ccc(C#CC(C)(C)O)cc2O[C@@H]1CN(C)Cc1ccc(-c2ccccc2)cc1	.	.	0.3	.	.
CCOc1ccc(CN2C(=O)c3ccccc3C2=O)cc1C(=O)NC1CC(C)(C)NC(C)(C)C1	112.0	i	0.3	i	97.9*
COCC(=O)Nc1ccc2c(c1)[C@@H]1C[C@@H](CC(=O)OC)O[C@H](CO)[C@@H]1O2	.	.	0.0	.	.
O=[N+]([O-])c1ccc(NN=Cc2ccc(O)cc2)nc1	95.0	i	0.0	.	.
CCOC(=O)CCSc1nc(C(C)(C)C)cc(C(F)(F)F)c1C#N	88.0	i	.	.	.
Oc1cccc(-c2nc3ccccc3s2)c1	96.0	i	.	.	.
CO[C@@H]1CN(C)C(=O)c2cc(NC(=O)C3CCOCC3)ccc2OC[C@H](C)N(Cc2nccs2)C[C@@H]1C	.	.	0.2	.	.
COc1ccc(NC(=O)N(C)C[C@@H]2Oc3ccc(NC(=O)C4CCCCC4)cc3CC(=O)N([C@@H](C)CO)C[C@@H]2C)cc1	.	.	-0.6	.	.
COc1ccc2cnn(CCOc3cc(C)ccc3C(C)C)c(=O)c2c1OC	96.0	+	.	i	0.0
CC(=O)c1ccc(-c2cnc3c(NC=O)cc(-c4ccccc4Oc4ccccc4)cn23)cc1	94.0	i	0.1	i	0.0
COc1ccc(-c2nn3c(-c4cccc(C)c4)nnc3s2)cc1OC	94.0	i	.	i	0.0
O=C(NC1CCC1)[C@H]1[C@H](CO)[C@H]2Cn3c(ccc(-c4ccccc4F)c3=O)[C@H]2N1Cc1ccccn1	.	.	1.1	.	.
COc1ccccc1S(=O)(=O)N[C@H]1CC[C@@H](CC(=O)NCc2cc(F)cc(F)c2)O[C@@H]1CO	.	.	-0.2	.	.
CC1=Nc2cc(C(=O)O)ccc2Sc2ccc(Br)cc21	102.0	i	0.1	.	.
CS(=O)(=O)c1ccc(C(=O)Nc2cc(-c3ccccc3)nn2-c2ccccc2)cc1	95.0	i	-0.1	.	.
Cn1c(NCCCO)nc2c1c(=O)n(Cc1ccccc1F)c(=O)n2C	100.0	i	.	.	.
COc1ccc(Br)c(-c2nnc(CS(=O)(=O)c3ccccc3)o2)c1	95.0	i	0.0	.	.
C[C@H](CO)N1C[C@H](C)[C@@H](CN(C)C)Oc2ccc(NS(=O)(=O)c3ccc(F)cc3)cc2CC1=O	.	.	0.3	.	.
Cc1cc(C)n2nc(NCc3ccccc3)nc2n1	97.0	i	.	.	.
COc1cc(S(=O)(=O)n2ccc(C)n2)ccc1Cl	95.0	i	0.1	.	.
O=C(NCC(=O)N1CC=C(c2ccccc2)CC1)c1ccc(OC(F)F)cc1	84.0	i	0.0	i	1.4
CO[C@@H](CN(C)Cc1nccs1)[C@@H](C)CN([C@@H](C)CO)S(=O)(=O)c1ccc(C)cc1	.	.	0.0	.	.
COc1ccc(Br)c(-c2nc(CS(=O)(=O)c3ccc(F)cc3)no2)c1	92.0	i	0.0	i	0.3
SMILES	ABCB6 inh MLPCN	Myeloid diff 2	Xi reactivation	Myeloid diff CP1	GFP autofluor
Cc1ccc2nc3c(cc2c1)CN(Cc1ccco1)C(=NCC1CCCO1)S3 (stereo not given)	91.0	i	.	i	0.4
CCOc1ccc(CCN2C(=S)N([C@@H](Cc3ccc(O)cc3)CN3CCCC3CN3C(=S)NC[C@@H]3Cc3ccc(O)cc3)C[C@@H]2CC(C)C)cc1 (stereo not given in full)	87.0	i	1.5	.	.
C[n+]1ccccc1/C=C/c1ccc2ncccc2c1	102.0	+	0.2	+	0.3
CC1(C(=O)NS(=O)(=O)c2cccc(Cl)c2)CCN1C(=O)CCc1ccc(Cl)cc1Cl (stereo not given)	96.0	i	0.0	.	.
CCCCCn1nc(-c2ccccc2)c2nc3ccccc3nc21	125.0	+	.	i	82.0*
CC(=O)NNC(=O)CCC(=O)Nc1ccccc1	103.0	i	.	i	86.0*
COc1ccc(-c2nc(NC(=O)C3CC(=O)N(Cc4ccco4)C3)sc2C)cc1 (stereo not given)	89.0	i	-0.1	i	0.0
O=C(/C=C\c1ccc2c(c1)OCO2)Nc1c2c(nn1-c1ccc(Cl)cc1)CSC2	100.0	i	0.2	i	0.0
COc1ccc(Cn2c(=O)c3[nH]cnc3n(-c3ccccc3C)c2=O)cc1	102.0	i	0.2	i	1.9
COc1ccccc1N1C(=O)S/C(=C\c2ccc(C)s2)C1=O	149.0	i	0.4	i	2.3
CCCC(=O)C1=C(O)C(C(=O)OC)C(C)(C)CC1=NCc1ccccc1 (stereo not given)	94.0	i	0.1	.	.
CCC(=O)N/C(N)=N/c1nc(C)c2cc(C)c(C)cc2n1	101.0	i	-0.1	.	.
O=S(=O)(c1ccc(F)cc1)N1CCCCN2[C@H](CO)[C@H](c3ccc(-c4cncnc4)cc3)[C@@H]2C1	.	.	0.0	.	.
C[C@H](CO)N1C[C@H](C)[C@@H](CN(C)CC2CCCCC2)Oc2ncc(C#C[C@@H](C)O)cc2C1=O	.	.	-1.0	.	.
CCS(=O)(=O)NCC[C@H]1CC[C@@H](NC(=O)C2CCCCC2)[C@H](CO)O1	.	.	0.1	.	.
COc1ccc(S(=O)(=O)N(C)C[C@H]2OCCCC[C@@H](C)Oc3ccc(NS(=O)(=O)c4cn(C)cn4)cc3C(=O)N([C@H](C)CO)C[C@H]2C)cc1	.	.	-0.1	.	.
Cc1noc(C)c1S(=O)(=O)Nc1ccc2c(c1)C(=O)N([C@H](C)CO)C[C@H](C)[C@@H](CN(C)C(=O)CCCN(C)C)OCCCC[C@@H](C)O2	101.0	i	0.1	i	0.0
CC(Oc1cccc(Cl)c1)C(=O)Nc1nc(-c2ccccn2)cs1 (stereo not given)	104.0	+	0.0	i	4.5
COc1ccc(-c2ccc([C@H]3[C@@H]4C=CCC[C@@]4(C)C(=O)N3Cc3ccccc3)c(F)c2)cc1	93.0	i	0.1	i	0.0
COc1cccc(CN(C)C[C@H]2OCc3cn(nn3)CCCC(=O)N([C@@H](C)CO)C[C@H]2C)c1	.	.	0.2	.	.
COc1ccc(CNCc2cc(Cl)ccc2O)cc1	99.0	i	-0.6	i	0.0
Cc1ccccc1-n1c(=O)n(Cc2ccc(C(=O)O)cc2)c(=O)c2[nH]cnc21	96.0	i	0.0	.	.
COc1cc(C(=O)N2CCCC(c3nc(-c4cccs4)no3)C2)cc(OC)c1OC (stereo not given)	86.0	i	.	i	1.2
